Screens: PubChem BioAssay, Broad Institute
DENV2 CPE – DENV2-induced cell death inhibition; DENV2-infected cells, cytopathic effect rescue, plate reader; 1.7% of 350,000 active; CPE inhibition, % at 9.99 µM; in the data active means CPE inhibition above about 20%, passing the limit was not always enough; tested in BHK-21 cells;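 further: 0% = median of neutral control wells and 100% = median of positive control wells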
Statin myotox sup – suppression of simvastatin myotoxicity. AID 602340. C2C12 myotubes + simvastatin, ATP luminescence, 48 h; scaled: DMSO 0, geranylgeraniol control 100. rescue of ATP level, % at 7.49 µM. 0.78% of 330,000 active;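 active means mean ATP rescue above about 67%, or every replicate alone reaching that limit, limit read from the data, passing the limit was not always enough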;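 further: myotubes were challenged with 10 µM simvastatin during compound exposure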
E-selectin induc – induces E-selectin expression in human endothelial cells | P16581 | HUVEC E-selectin immunofluorescence imaging; normalized: neutral wells 0, TNF-alpha wells 100 | activation, % at 7.58 µM | 0.37% of 260,000 active | AID 686992;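 active means mean E-selectin-positive cell signal at least 10% of the positive control, reached in at least 60% of replicates, without over 20% cell loss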
Target sequence (P16581 whole entry, looked up): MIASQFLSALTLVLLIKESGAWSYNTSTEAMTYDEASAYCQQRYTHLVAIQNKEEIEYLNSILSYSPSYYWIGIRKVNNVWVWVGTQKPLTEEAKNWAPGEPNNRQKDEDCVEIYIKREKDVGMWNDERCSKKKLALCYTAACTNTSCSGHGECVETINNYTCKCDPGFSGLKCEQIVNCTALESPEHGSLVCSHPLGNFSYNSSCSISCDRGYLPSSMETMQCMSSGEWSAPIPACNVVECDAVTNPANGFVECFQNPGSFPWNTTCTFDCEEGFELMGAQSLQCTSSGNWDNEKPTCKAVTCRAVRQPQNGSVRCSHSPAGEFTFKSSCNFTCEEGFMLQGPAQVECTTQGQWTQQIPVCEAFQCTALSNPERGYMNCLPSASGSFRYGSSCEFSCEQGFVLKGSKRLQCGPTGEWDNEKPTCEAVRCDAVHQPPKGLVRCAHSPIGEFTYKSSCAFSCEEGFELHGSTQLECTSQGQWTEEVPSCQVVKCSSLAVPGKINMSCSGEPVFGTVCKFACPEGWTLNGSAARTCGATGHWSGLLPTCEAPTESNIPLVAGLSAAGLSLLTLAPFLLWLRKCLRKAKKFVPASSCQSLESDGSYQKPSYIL
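Read-out: % PE-positive cells | Test system: HUVEC | Doses: One compound dose added by pin transfer | Buffer or medium: EGM-2 over gelatin coat | Signal: Immunofluorescence imaging | Benchmarks: TNF-alpha, DMSO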
An asterisk follows results filed as active. Shown are actives, neighbours in structure and some others; about 2.2% of the full set was active somewhere.

Cc1cccc(S(=O)(=O)N2C[C@@H](O)COC[C@H]3O[C@@H](CC(=O)NCc4ccncn4)CC[C@@H]32)c1 was read as DENV2 CPE -3, Statin myotox sup 0 and E-selectin induc 0.
`C[C@@H]1CN([C@@H](C)CO)C(=O)Cc2cc(NC(=O)Nc3ccc4c(c3)OCO4)ccc2O[C@@H]1CN(C)S(=O)(=O)c1ccccc1` gave DENV2 CPE 0, Statin myotox sup -16 and E-selectin induc 0.
Screening CCCNC(=O)N(C)C[C@@H]1Oc2cc(C#CC3CC3)ccc2S(=O)(=O)N([C@H](C)CO)C[C@H]1C returned DENV2 CPE inconclusive, Statin myotox sup 12 and E-selectin induc 0.
CN(C)CCCNC(=O)C[C@@H]1CC[C@H]2[C@@H](COC[C@H](O)CN2S(=O)(=O)c2ccccc2)O1 was read as DENV2 CPE 60*, Statin myotox sup -7 and E-selectin induc 0.
O=S(=O)(c1ccc(F)cc1)N1CC[C@H]2[C@H](CO)Nc3ccc(-c4ccccc4F)cc3[C@H]21 was read as DENV2 CPE 43*, Statin myotox sup 6 and E-selectin induc -1.
For C[C@H]1CN([C@@H](C)CO)C(=O)Cc2cc(NC(=O)Nc3ccc4c(c3)OCO4)ccc2O[C@@H]1CN(C)C(=O)NC1CCCCC1 the results were DENV2 CPE -1, Statin myotox sup 6 and E-selectin induc 0.
COc1ccccc1-c1cn(CC[C@H]2CC[C@@H](NC(=O)C3CCC3)[C@H](CO)O2)nn1 was read as DENV2 CPE 5, Statin myotox sup -2 and E-selectin induc 0.
O=C(CCN1C(=O)/C(=C/c2cccs2)SC1=S)Nc1ccccn1 was read as DENV2 CPE 12.
Screening COc1ccc(N2C(=O)c3ccccc3C(C)(C)C2=O)cc1 returned DENV2 CPE 11, Statin myotox sup 10 and E-selectin induc 45*.
Cc1ccc(NC(=O)CN(C)CC(=O)Nc2cccc(F)c2)cc1S(=O)(=O)N1CCCCCC1 was read as DENV2 CPE -2, Statin myotox sup -1 and E-selectin induc 4.
For C[C@@H]1CN([C@H](C)CO)C(=O)c2cc(NC(=O)Cc3cn(C)c4ccccc34)ccc2O[C@@H]1CN(C)C the results were DENV2 CPE 8, Statin myotox sup 1 and E-selectin induc 0.
For CCN1CCN(c2nc3sc4c(c3c3ncnn23)CC(C)CC4)CC1 (configuration not stated) the results were Statin myotox sup 126*.
N#C[C@@H]1[C@H](c2ccc(C#Cc3ccccc3F)cc2)[C@@H](CO)N1C(=O)C1CCC1 was read as DENV2 CPE -8, Statin myotox sup 10 and E-selectin induc 0.
Screening C[C@@H]1CN([C@@H](C)CO)C(=O)Cc2cc(NC(=O)C3CCCCC3)ccc2O[C@@H]1CN(C)Cc1ccc(Oc2ccccc2)cc1 returned DENV2 CPE 2, Statin myotox sup -19 and E-selectin induc 0.
`CC(C)NC(=O)Nc1cccc2c1O[C@@H](CN(C)Cc1ccc(C(F)(F)F)cc1)[C@H](C)CN([C@H](C)CO)C2=O` gave DENV2 CPE 3, Statin myotox sup 5 and E-selectin induc 29*.
For COC(=O)c1nc(-n2nc(C)cc2C)ccc1Cl the results were Statin myotox sup 10.
`C[C@H]1CCCCO[C@H](CN(C)C(=O)c2ccccc2)[C@@H](C)CN([C@@H](C)CO)C(=O)c2cc(NC(=O)Nc3ccc(F)cc3)ccc2O1` gave DENV2 CPE 28* and E-selectin induc 0.
For CO[C@@H]1CN(C)C(=O)c2cc(NC(=O)Nc3cccc(F)c3)ccc2OC[C@@H](C)N(C(C)=O)C[C@@H]1C the results were DENV2 CPE 1, Statin myotox sup -5 and E-selectin induc 0.
For C[C@@H]1CN([C@@H](C)CO)C(=O)c2cccc(NC(=O)Nc3ccc4c(c3)OCO4)c2O[C@H]1CN(C)C(=O)Nc1ccc(C(F)(F)F)cc1 the results were DENV2 CPE 17 and E-selectin induc -13.
`C[C@H](NC(=O)C[C@@H]1C=C[C@H](NC(=O)C2CCOCC2)[C@@H](CO)O1)c1ccccc1` gave DENV2 CPE 18, Statin myotox sup 0 and E-selectin induc 2.
For Cc1ccc(S(=O)(=O)Nc2ccc3c(c2)CC(=O)N([C@H](C)CO)C[C@@H](C)[C@H](CN(C)Cc2ccc(C(=O)O)cc2)O3)cc1 the results were Statin myotox sup -12 and E-selectin induc 0.
Screening CC(C)NC(=O)N(C)C[C@@H]1OCCCC[C@H](C)Oc2ccc(NC(=O)Nc3ccc(F)cc3)cc2C(=O)N([C@@H](C)CO)C[C@H]1C returned DENV2 CPE 39* and E-selectin induc 1.
`C[C@@H]1CCCCO[C@@H](CN(C)CC2CCCCC2)[C@H](C)CN([C@@H](C)CO)C(=O)c2cc(NC(=O)CCC(F)(F)F)ccc2O1` gave DENV2 CPE -6 and E-selectin induc 0.
`O=S(=O)(c1ccccc1F)N1CC[C@@H]2[C@H](CO)Nc3ccc(-c4ccccc4)cc3[C@@H]21` gave DENV2 CPE 24*, Statin myotox sup -18 and E-selectin induc 1.
`COc1cccc(C(=O)Oc2cc(C)[nH]c(=O)c2[N+](=O)[O-])c1OC` gave DENV2 CPE 101*, Statin myotox sup 8 and E-selectin induc 2.
`COc1ccc(NC(=O)N(C)C[C@H]2Oc3ccc(NC(=O)CCC(F)(F)F)cc3C(=O)N([C@@H](C)CO)C[C@H]2C)cc1` gave DENV2 CPE -3, Statin myotox sup -1 and E-selectin induc -3.
For C[C@@H]1CN([C@@H](C)CO)C(=O)c2cc(C#Cc3ccccc3)cnc2O[C@@H]1CN(C)C(=O)CCN1CCCCC1 the results were DENV2 CPE 0, Statin myotox sup -9 and E-selectin induc 0.
